ChEMBL document CHEMBL2331403, “Discovery and optimization of a novel series of potent mutant B-Raf(V600E) selective kinase inhibitors” (J Med Chem, 2013)

Columns and labels:
[1] = Volume of distribution at steady state in Han Wistar rat at 10 mg/kg, po and 3 mg/kg, iv; assay type: ADME, organism-based; details: in vivo, read-out: Vdss
Procedure, shortened: (§1)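 Rat PK study: oral dose 10 mg/kg in 0.1% HPMC; intravenous dose 3 mg/kg in 40% DMA/40% TEG/20% saline. Half-life taken from the iv arm; F not determined where no oral dose was given.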

[2] = Oral bioavailability in Han Wistar rat at 10 mg/kg; assay type: ADME, organism-based; details: in vivo; procedure, shortened: as §1
Plasma [3] = experiment: Fraction unbound in human plasma by LC-MS/MS analysis; assay type: ADME, cell-free
Plasma [4] = experiment: Drug uptake in plasma of po dosed nude mouse xenografted with human A375 cells after 2 hrs; assay type: ADME, organism-based, A-375; details: in vivo
Procedure, shortened: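 A375 xenograft mice given a single oral dose; tumors and plasma harvested 2 h later. Tumor pERK measured by Western blot with equal protein loading, normalized to total ERK, and expressed as percent reduction in pERK.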

Vd [1] [L/kg]	bioavailability [2] [%]	Cp(f) (Plasma [3]) [%]	Drug uptake (Plasma [4])	SMILES
0.8	100	6	Dose-dependent effect	CC(=O)N[C@H](C)c1ccc(Nc2ncc3cc(-c4ccncc4)ccc3n2)cc1
13	28	5.1	–	C[C@@H](NC(=O)[C@H]1CCCCN1)c1ccc(Nc2ncc3cc(-c4ccncc4)ccc3n2)cc1
–	–	3.4	–	C[C@@H](NC(=O)[C@H]1CCCCN1CCO)c1ccc(Nc2ncc3cc(-c4ccncc4)ccc3n2)cc1
–	–	1.7	–	C[C@@H](NC(=O)[C@H]1CCCNC1)c1ccc(Nc2ncc3cc(-c4ccncc4)ccc3n2)cc1
–	–	3.4	–	C[C@@H](NC(=O)C1CCNCC1)c1ccc(Nc2ncc3cc(-c4ccncc4)ccc3n2)cc1
–	–	1.4	–	C[C@@H](NC(=O)[C@H]1CCCN1)c1ccc(Nc2ncc3cc(-c4ccncc4)ccc3n2)cc1
–	–	3.8	–	C[C@@H](NC(=O)C1CCCCN1C)c1ccc(Nc2ncc3cc(-c4ccncc4)ccc3n2)cc1 (mixture of isomers)

The remaining lines, values behind:

SMILES	Vd [1] [L/kg]	bioavailability [2] [%]	Cp(f) (Plasma [3]) [%]	Drug uptake (Plasma [4])
COCCC(=O)N(C)c1ccc(Nc2ncc3cc(-c4ccncc4)ccc3n2)cc1	0.7	60	–	–
COCCN(C)c1ccc(Nc2ncc3cc(-c4ccncc4)ccc3n2)cc1	–	–	< 1	–
COCCNC(C)c1ccc(Nc2ncc3cc(-c4ccncc4)ccc3n2)cc1 (configuration not stated)	4.9	31	9.4	–
COCCC(=O)N[C@H](C)c1ccc(Nc2ncc3cc(-c4ccncc4)ccc3n2)cc1	–	–	1.5	–
COCCC(=O)N[C@@H](C)c1ccc(Nc2ncc3cc(-c4ccncc4)ccc3n2)cc1	–	–	< 1	–
CC(=O)NC(C)c1ccc(Nc2ncc3cc(-c4ccncc4)ccc3n2)cc1 (configuration not stated)	–	–	5	–
C[C@@H](NC1=CC(=O)CCC1)c1ccc(Nc2ncc3cc(-c4ccncc4)ccc3n2)cc1	0.67	17	1.3	–
C[C@@H](NC1=CC(=O)NCC1)c1ccc(Nc2ncc3cc(-c4ccncc4)ccc3n2)cc1	–	–	2.3	–
C[C@@H](NC1=CC(=O)CNC1)c1ccc(Nc2ncc3cc(-c4ccncc4)ccc3n2)cc1	7.9	–	3.6	–
COc1cc2nc(Nc3ccc([C@@H](C)NC(C)=O)cc3)ncc2cc1-c1ccncc1	0.67	–	–	–
CC(=O)N[C@H](C)c1ccc(Nc2ncc3cc(-c4ccncc4)c(Cl)cc3n2)cc1	–	–	< 1	–
CC(=O)N[C@H](C)c1ccc(Nc2ncc3cc(-c4ccncc4)cc(Cl)c3n2)cc1	–	–	< 1	–
CC(=O)N[C@H](C)c1ccc(Nc2ncc3cc(-c4ccncc4)c(C)cc3n2)cc1	–	–	1.9	–
CC(=O)N[C@H](C)c1ccc(Nc2ncc3cc(-c4ccncc4)cc(C)c3n2)cc1	–	–	< 1	–
